Data taken from ChEMBL document CHEMBL3797028, “Novel S1P1 receptor agonists - Part 4: Alkylaminomethyl substituted aryl head groups” (Eur J Med Chem, 2016).

Tests used:
[1] = Selectivity ratio of EC50 for human recombinant S1PR3 expressed in CHO cell membranes to EC50 for human recombinant S1PR1 expressed in CHO cell membranes; format: cell-based
Summary of the method: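 Compound and membranes are pre-incubated 30 min at rt, then incubated 1 h at rt, filtered and counted. EC50 is the concentration giving 50% of S1P-defined specific binding, as the geometric mean of ≥3 independent duplicate runs. Ratio = EC50 S1PR3/EC50 S1PR1.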

[2] = target: Sphingosine 1-phosphate receptor 3 (Homo sapiens, UniProt Q99500); test: Agonist activity at human recombinant S1PR3 expressed in CHO cell membranes assessed as [35S]GTPgammaS binding preincubated for 30 mins followed by [35S]GTPgammaS addition measured after 1 hr by topcount analysis; format: functional
Sequence of Sphingosine 1-phosphate receptor 3 (Q99500 whole entry): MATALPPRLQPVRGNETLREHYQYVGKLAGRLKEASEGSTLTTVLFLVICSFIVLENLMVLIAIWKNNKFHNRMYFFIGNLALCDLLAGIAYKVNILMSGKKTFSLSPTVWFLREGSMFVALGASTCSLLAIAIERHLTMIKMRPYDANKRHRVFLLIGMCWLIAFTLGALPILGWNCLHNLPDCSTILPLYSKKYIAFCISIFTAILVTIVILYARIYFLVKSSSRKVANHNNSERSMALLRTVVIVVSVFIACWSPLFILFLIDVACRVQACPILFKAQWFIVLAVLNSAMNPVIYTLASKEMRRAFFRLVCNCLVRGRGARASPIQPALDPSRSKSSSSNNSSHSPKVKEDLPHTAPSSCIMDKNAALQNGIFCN
Summary of the method: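 Membranes from CHO cells expressing recombinant human S1P1 or S1P3 were used. Buffer was 20 mM Hepes pH 7.4, 100 mM NaCl, 5 mM MgCl2, 0.1% fatty-acid-free BSA, 2.5% DMSO and 50 pM 35S-GTPgammaS. GDP was […] for S1P3. Compound was preincubated 30 min at rt, then incubated 1 h at rt with 35S-GTPgammaS. Bound label was collected by filtration and counted. Specific binding was taken against 10 uM S1P. EC50 was the 50%-of-specific-binding concentration, reported as the geometric mean of at least three independent duplicate runs.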

[3] = target: Sphingosine 1-phosphate receptor 1 (Homo sapiens, UniProt P21453); test: Agonist activity at human recombinant S1PR1 expressed in CHO cell membranes assessed as [35S]GTPgammaS binding preincubated for 30 mins followed by [35S]GTPgammaS addition measured after 1 hr by topcount analysis
Sequence of Sphingosine 1-phosphate receptor 1 (P21453 whole entry): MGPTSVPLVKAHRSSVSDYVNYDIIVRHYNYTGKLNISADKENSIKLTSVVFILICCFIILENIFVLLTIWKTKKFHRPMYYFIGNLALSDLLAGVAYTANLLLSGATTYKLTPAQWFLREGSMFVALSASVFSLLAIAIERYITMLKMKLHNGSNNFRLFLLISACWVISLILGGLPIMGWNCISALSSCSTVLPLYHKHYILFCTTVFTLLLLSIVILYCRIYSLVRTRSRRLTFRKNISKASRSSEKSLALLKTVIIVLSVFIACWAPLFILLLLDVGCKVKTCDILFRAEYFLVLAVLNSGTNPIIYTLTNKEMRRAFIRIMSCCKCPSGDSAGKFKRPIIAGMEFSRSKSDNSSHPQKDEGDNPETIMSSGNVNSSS

| SMILES | Ratio EC50 [1] | EC50 [2] [nM] | EC50 [3] [nM] |
| --- | --- | --- | --- |
| CCc1cc(-c2noc(-c3ccc(CN(C)CC)c(C)c3)n2)cc(C)c1OC[C@@H](O)CNC(=O)CO | 65 | 910 | 14 |
| CCCCN(C)Cc1cc(-c2nc(-c3cc(C)c(OC[C@@H](O)CNC(=O)CO)c(CC)c3)no2)ccc1C | 9 | 2900 | 310 |
| CCc1cc(-c2noc(-c3ccc(C)c(CNCC(C)C)c3)n2)cc(C)c1OC[C@@H](O)CNC(=O)CO | > 4 | > 10000 | 2350 |
| CCc1cc(-c2noc(-c3cc(CN(C)CC(C)C)ccc3C)n2)cc(C)c1OC[C@@H](O)CNC(=O)CO | > 20 | > 10000 | 490 |
| CCc1cc(-c2noc(-c3ccc(CN(C)C)cc3C)n2)cc(C)c1OC[C@@H](O)CNC(=O)CO | > 43 | > 10000 | 230 |
| CCc1cc(-c2nc(-c3cc(C)c(CCC(=O)NCCO)c(CC)c3)no2)cnc1N(C)C(C)C | – | – | 5.1 |
| CCc1cc(-c2noc(-c3ccc(CNCC(C)C)c(C)c3)n2)cc(C)c1OC[C@@H](O)CNC(=O)CO | > 37 | > 10000 | 270 |
| CCc1cc(-c2noc(-c3cc(C)nc(CN(CC)CC)c3)n2)cc(C)c1OC[C@@H](O)CO | – | – | 110 |
| CCc1cc(-c2noc(-c3ccc(C)c(CN(C)CC(C)C)c3)n2)cc(C)c1OC[C@@H](O)CNC(=O)CO | 12 | 1200 | 97 |
| CCCN(C)Cc1cc(-c2nc(-c3cc(C)c(OC[C@@H](O)CNC(=O)CO)c(CC)c3)no2)cc(C)n1 | 102 | 870 | 8.5 |
| CCCc1cc(CN(C)CC(C)C)cc(-c2nc(-c3cc(C)c(OC[C@@H](O)CNC(=O)CO)c(CC)c3)no2)c1 | < 2 | 3.5 | 2.8 |
| CCc1cc(-c2noc(-c3cc(C)c(CN(C)CCN(C)C)s3)n2)cc(C)c1OC[C@@H](O)CNC(=O)CO | > 64 | > 10000 | 155 |
| CCc1cc(-c2noc(-c3ccc(CNC(C)C)s3)n2)cc(C)c1OC[C@@H](O)CNC(=O)CO | > 49 | > 10000 | 203 |
| CCc1cc(-c2nc(-c3cc(C)c(OC[C@@H](O)CNC(=O)CO)c(CC)c3)no2)ccc1CN(CC)CC | 210 | 210 | 1 |
| CCc1cc(-c2noc(-c3cc(C)nc(CN(C)C)c3)n2)cc(C)c1OC[C@@H](O)CNC(=O)CO | > 250 | > 10000 | 40 |
| CCCCN(C)Cc1ccc(-c2nc(-c3cc(C)c(OC[C@@H](O)CNC(=O)CO)c(CC)c3)no2)cc1C | 66 | 350 | 5.3 |
| CCCN(C)Cc1cc(C)cc(-c2nc(-c3cc(C)c(OC[C@@H](O)CNC(=O)CO)c(CC)c3)no2)c1 | 93 | 380 | 4.1 |
| CCc1cc(-c2noc(-c3sc(CN(C)CC(C)C)c(C)c3C)n2)cc(C)c1OC[C@@H](O)CNC(=O)CO | 42 | 2300 | 55 |
| CCc1cc(-c2noc(-c3sc(CN(C)C)c(C)c3C)n2)cc(C)c1OC[C@@H](O)CNC(=O)CO | 687 | 4400 | 6.4 |
| CCCN(C)Cc1sc(-c2nc(-c3cc(C)c(OC[C@@H](O)CNC(=O)CO)c(CC)c3)no2)cc1CC | 40 | 20 | 0.5 |
| CCc1cc(-c2noc(-c3cc(C)c(CN(C)CCO)s3)n2)cc(C)c1OC[C@@H](O)CNC(=O)CO | 607 | 1700 | 2.8 |
| CCCN(C)Cc1sc(-c2nc(-c3cc(C)c(OC[C@@H](O)CNC(=O)CO)c(CC)c3)no2)cc1C | 200 | 120 | 0.6 |
| CCc1cc(-c2noc(-c3cccc(CNC)c3)n2)cc(C)c1OC[C@@H](O)CNC(=O)CO | > 53 | > 10000 | 190 |
| CCc1cc(-c2noc(-c3ccc(CN(CC)CC)c(C)c3)n2)cc(C)c1OC[C@@H](O)CNC(=O)CO | 56 | 560 | 10 |
| CCc1cc(-c2noc(-c3cc(C)nc(CN(CC)CC)c3)n2)cc(C)c1OC[C@@H](O)CNC(=O)CO | 180 | 8100 | 45 |
| CCc1cc(-c2noc(-c3cc(CN(C)CC(C)C)cc(C(C)C)c3)n2)cc(C)c1OC[C@@H](O)CNC(=O)CO | < 2 | 1.4 | 1.1 |

| SMILES | Ratio EC50 [1] | EC50 [2] [nM] | EC50 [3] [nM] |
| --- | --- | --- | --- |
| CCc1cc(-c2noc(-c3cc(C)c(CNC)s3)n2)cc(C)c1OC[C@@H](O)CNC(=O)CO | > 714 | > 10000 | 14 |
| CCc1cc(-c2noc(-c3ccc(C)c(CN(C)CC)c3)n2)cc(C)c1OC[C@@H](O)CNC(=O)CO | 32 | 9000 | 285 |
| CCc1cc(-c2noc(-c3cc(C)c(CN(C)CC)s3)n2)cc(C)c1OC[C@@H](O)CNC(=O)CO | 115 | 150 | 1.3 |
| CCc1cc(-c2noc(-c3ccc(CN(C)C)s3)n2)cc(C)c1OC[C@@H](O)CNC(=O)CO | > 1850 | > 10000 | 5.4 |
| CCCN(C)Cc1sc(-c2nc(-c3cc(C)c(OC[C@@H](O)CNC(=O)CO)c(CC)c3)no2)c(C)c1C | 26 | 370 | 14 |
| CCCCN(C)Cc1sc(-c2nc(-c3cc(C)c(OC[C@@H](O)CNC(=O)CO)c(CC)c3)no2)cc1C | 171 | 120 | 0.7 |
| CCc1cc(-c2nc(-c3cc(C)c(OC[C@@H](O)CNC(=O)CO)c(CC)c3)no2)ccc1CN(C)CC | 100 | 100 | 1 |
| CCc1cc(-c2noc(-c3ccc(CN(C)C)c(C)c3)n2)cc(C)c1OC[C@@H](O)CNC(=O)CO | – | 3200 | – |
| CCc1cc(-c2nnc(-c3cc(C)nc(N(CC)CC)c3)o2)cc(C)c1OC[C@@H](O)CNC(=O)CO | – | – | 7.9 |
| CCc1cc(-c2noc(-c3ccc(CN(C)CC)s3)n2)cc(C)c1OC[C@@H](O)CNC(=O)CO | 676 | 4600 | 6.8 |
| CCc1cc(-c2noc(-c3cc(C)c(C=O)s3)n2)cc(C)c1OC[C@@H](O)CNC(=O)CO | – | > 10000 | 26 |
| CCNCc1ccc(-c2nc(-c3cc(C)c(OC[C@@H](O)CNC(=O)CO)c(CC)c3)no2)s1 | > 34 | > 10000 | 293 |
| CCc1cc(-c2noc(-c3ccc(CNC)cc3)n2)cc(C)c1OC[C@@H](O)CNC(=O)CO | > 4.8 | > 10000 | 2090 |
| CCc1cc(-c2noc(-c3ccc(C)c(CN(C)C)c3)n2)cc(C)c1OC[C@@H](O)CNC(=O)CO | > 26 | > 10000 | 385 |
| CCc1cc(-c2noc(-c3cc(C)cc(CNCC(C)C)c3)n2)cc(C)c1OC[C@@H](O)CNC(=O)CO | 140 | 2100 | 15 |
| CCc1cc(-c2noc(-c3ccc(CNC)s3)n2)cc(C)c1OC[C@@H](O)CNC(=O)CO | > 53 | > 10000 | 189 |
| CCCCN(C)Cc1cc(-c2nc(-c3cc(C)c(OC[C@@H](O)CNC(=O)CO)c(CC)c3)no2)cc(C)n1 | 349 | 1500 | 4.3 |
| CCc1cc(-c2nc(-c3cc(C)c(OC[C@@H](O)CNC(=O)CO)c(CC)c3)no2)sc1CN(C)C | 150 | 45 | 0.3 |
| CCc1cc(-c2noc(-c3cc(C)c(CNCC(C)C)s3)n2)cc(C)c1OC[C@@H](O)CNC(=O)CO | 70 | 1400 | 20 |
| CCc1cc(CN(C)CC(C)C)cc(-c2nc(-c3cc(C)c(OC[C@@H](O)CNC(=O)CO)c(CC)c3)no2)c1 | 7 | 8 | 1.1 |
| CCCN(C)Cc1cc(-c2nc(-c3cc(C)c(OC[C@@H](O)CNC(=O)CO)c(CC)c3)no2)ccc1C | 14 | 4300 | 305 |
| CCc1cc(-c2noc(-c3cc(C)c(CN(C)C)c(C)c3)n2)cc(C)c1OC[C@@H](O)CNC(=O)CO | > 80 | 5500 | 69 |
| CCCNCc1cccc(-c2nc(-c3cc(C)c(OC[C@@H](O)CNC(=O)CO)c(CC)c3)no2)c1 | > 33 | > 10000 | 305 |
| CCc1cc(-c2noc(-c3ccc(CN(C)C)cc3)n2)cc(C)c1OC[C@@H](O)CNC(=O)CO | > 62 | > 10000 | 160 |
| CCc1cc(-c2noc(-c3cc(C)nc(CN4CCCC4)c3)n2)cc(C)c1OC[C@@H](O)CNC(=O)CO | > 105 | > 10000 | 95 |
| CCc1cc(-c2noc(-c3ccc(CN4CCCC4)c(C)c3)n2)cc(C)c1OC[C@@H](O)CNC(=O)CO | 62 | 3100 | 50 |
